In one series the test system is TGCT patients. To be noted: across all trials of pexidartinib in TGCT; cited from earlier work.
Series [1] is described as follows: Plasma protein binding, human plasma. It is filed as in vitro ADME.
Another series deals with M-NFS-60 cells. As to the kind of experiment: M-NFS-60 cell proliferation assay. It is filed as cell-based, mouse. To be noted: 1,000 ng/mL versus 10 ng/mL CSF1.
Series [2] deals with cytochrome P450 (CYP) isoforms (all isoforms studied). As to the kind of experiment: Cytochrome P450 inhibition, all isoforms studied. It is filed as in vitro ADME.
The subject of series [3] is cytochrome P450 (CYP) isoforms. Nature of the series: Cytochrome P450 inhibition, all isoforms studied. In kind it is in vitro ADME.
The test system of series [4] is CSF1R signaling (phospho-ERK) in monocytes in human whole blood. As to the kind of experiment: Whole blood phospho-ERK flow cytometry assay. In kind it is cell-based. To be noted: Monocyte, read-out: adjusted free IC50. Summed up: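 Whole blood from a healthy donor (K2EDTA) incubated with test compound in 100 µL aliquots for 4 h at 37°C, then stimulated with CSF1 10 ng/mL for 5 min. RBCs lysed and cells fixed, permeabilized on ice, and stained with anti-CD14-PE and anti-phospho-ERK1/2. Median phospho-ERK fluorescence measured in CD14⁺ cells, from 50,000 events in the WBC gate.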
On the technique in general: A flow cytometer gives signals particle by particle.

Series [5] is described as follows: Crossover pharmacokinetic study in rats. In kind it is in vivo, Sprague-Dawley rats. Summed up: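 Crossover design in 3 fasted male Sprague-Dawley rats. Single IV dose of 1 mg/kg in 20% Captisol / 25 mmol/L pH 2 phosphate buffer, or oral 10 mg/kg in 0.4% HPMC. Plasma sampled at 0, 0.083 (IV only), 0.25, 0.5, 1, 2, 4, 6, 8, 12 and 24 h and analysed by LC/MS.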
The target in another series is MDR1 drug transporter (Homo sapiens, UniProt P08183). Nature of the series: MDR1 transporter inhibition. It is filed as in vitro ADME.
Series [6] deals with human osteoclast precursors. As to the kind of experiment: Osteoclast differentiation assay. In kind it is cell-based. To be noted: 240 h, read-out: IC50, osteoclast differentiation. Summed up:
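Human osteoclast precursors thawed into complete medium with 66 ng/mL RANKL and 33 ng/mL human CSF1. Plated at 2,500 cells/well onto serially diluted test compound in triplicate (0.1% DMSO final). Cultured 10 days at 37°C. Differentiation read as tartrate-resistant acid phosphatase activity in supernatant, absorbance at 550 nm.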

For series [7], the system named is tenosynovial giant cell tumor (TGCT). Nature of the series: Phase I/II study DCC-3014-01-001. In kind it is in vivo, human.
Series [8] can be described thus: Mouse pharmacokinetics at steady state. It is filed as in vivo, DBA/1 mice. To be noted: female, DBA/1, mouse, plasma, po, 3 mg/kg.
For the next series, the target named is hERG channel (Homo sapiens, UniProt Q12809). As to the kind of experiment: Predictor hERG fluorescence polarization binding assay.
The test system of another series is CD68+ macrophages. As to the kind of experiment: CD68+ macrophages in rat tissues. It is filed as in vivo, Sprague-Dawley rats. To be noted: 15 mg/kg/day orally, 14 days. Summed up: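 Male Sprague-Dawley rats dosed orally for 14 days with 0.4% HPMC vehicle or test compound 15 mg/kg daily (5 per group). FFPE organ tissues stained for CD68 with DAPI counterstain. Five nonoverlapping fields imaged at 20× per tissue. Total cell counts and CD68⁺ cell density (cells/mm²) determined.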

Another series deals with MC38 colorectal cancer. Nature of the series: MC38 syngeneic colorectal cancer model. In kind it is in vivo, C57BL/6 mice. Summed up: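 Female C57BL/6 mice implanted s.c. in the lower right flank with 1×10^6 MC38 cells in PBS. Randomized at mean tumor 104 mm³ and dosed days 12–39: test compound 10 mg/kg oral daily (0.4% HPMC vehicle) plus isotype or anti-PD1 10 mg/kg i.p. twice weekly, n = 15. Five per group taken day 32, 2 h post-dose; fresh tumors analysed by flow cytometry (macrophages CD45/CD11b/F4/80).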

The test system of series [9] is PC3 prostate cancer peritibial implant xenograft. As to the kind of experiment: PC3 peritibial implant bone invasion xenograft model. In kind it is in vivo, nude mice. To be noted: 10 mg/kg once or twice daily, oral. Summed up: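 Male athymic nude mice acclimated 7 days, then implanted with 1×10^6 PC3 cells in serum-free MEM between tibia and fibula of the right leg. Randomized by body weight. Oral dosing began 6 h post-implant, days 1–32: 0.4% HPMC vehicle or test compound 10 mg/kg once or twice daily, n = 20 per group. Tumor burden = (length × width²)/2 from calipers, measured 2–3 times weekly.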

For series [10], the system named is CSF1-stimulated cFOS expression in mouse spleens. As to the kind of experiment: Mouse PK/PD model, six daily oral doses. In kind it is in vivo.
The nature of series [11]: Plasma protein binding, mouse plasma. It is filed as in vitro ADME.
Series [12] can be described thus: Mouse pharmacokinetics after a single oral dose. It is filed as in vivo, DBA/1 mice. To be noted: 3.75 mg/kg single oral dose.
The nature of series [13]: Crossover pharmacokinetic study in dogs. It is filed as in vivo, Beagle dogs. Summed up:
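Crossover design in 3 fasted male Beagle dogs. Single IV dose of 1 mg/kg in 20% Captisol / 25 mmol/L pH 2 phosphate buffer, or oral 3, 10 or 30 mg/kg in 0.4% HPMC. Plasma sampled at 0, 0.083 (IV only), 0.25, 0.5, 1, 2, 4, 6, 8, 12 and 24 h. Quantified by LC/MS.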

[14] abbreviates: male, Sprague-Dawley, rat, plasma, intravenous, 1 mg/kg.
[15] abbreviates: 3 TGCT patients, cycle 2 day 1, trough and 4 hours after dose.
Where [16] appears, read: male, beagle, dog, plasma, intravenous, 1 mg/kg.

The structures appear in SMILES notation. “And” between values parts separate entries of the source, which are not always exact repeats. Equal entries are not always repeated.

Results on 2 molecules are retold here after article PMC9398179 (Molecular Cancer Therapeutics, 2021).

hERG channel, sequence (Q12809 whole entry): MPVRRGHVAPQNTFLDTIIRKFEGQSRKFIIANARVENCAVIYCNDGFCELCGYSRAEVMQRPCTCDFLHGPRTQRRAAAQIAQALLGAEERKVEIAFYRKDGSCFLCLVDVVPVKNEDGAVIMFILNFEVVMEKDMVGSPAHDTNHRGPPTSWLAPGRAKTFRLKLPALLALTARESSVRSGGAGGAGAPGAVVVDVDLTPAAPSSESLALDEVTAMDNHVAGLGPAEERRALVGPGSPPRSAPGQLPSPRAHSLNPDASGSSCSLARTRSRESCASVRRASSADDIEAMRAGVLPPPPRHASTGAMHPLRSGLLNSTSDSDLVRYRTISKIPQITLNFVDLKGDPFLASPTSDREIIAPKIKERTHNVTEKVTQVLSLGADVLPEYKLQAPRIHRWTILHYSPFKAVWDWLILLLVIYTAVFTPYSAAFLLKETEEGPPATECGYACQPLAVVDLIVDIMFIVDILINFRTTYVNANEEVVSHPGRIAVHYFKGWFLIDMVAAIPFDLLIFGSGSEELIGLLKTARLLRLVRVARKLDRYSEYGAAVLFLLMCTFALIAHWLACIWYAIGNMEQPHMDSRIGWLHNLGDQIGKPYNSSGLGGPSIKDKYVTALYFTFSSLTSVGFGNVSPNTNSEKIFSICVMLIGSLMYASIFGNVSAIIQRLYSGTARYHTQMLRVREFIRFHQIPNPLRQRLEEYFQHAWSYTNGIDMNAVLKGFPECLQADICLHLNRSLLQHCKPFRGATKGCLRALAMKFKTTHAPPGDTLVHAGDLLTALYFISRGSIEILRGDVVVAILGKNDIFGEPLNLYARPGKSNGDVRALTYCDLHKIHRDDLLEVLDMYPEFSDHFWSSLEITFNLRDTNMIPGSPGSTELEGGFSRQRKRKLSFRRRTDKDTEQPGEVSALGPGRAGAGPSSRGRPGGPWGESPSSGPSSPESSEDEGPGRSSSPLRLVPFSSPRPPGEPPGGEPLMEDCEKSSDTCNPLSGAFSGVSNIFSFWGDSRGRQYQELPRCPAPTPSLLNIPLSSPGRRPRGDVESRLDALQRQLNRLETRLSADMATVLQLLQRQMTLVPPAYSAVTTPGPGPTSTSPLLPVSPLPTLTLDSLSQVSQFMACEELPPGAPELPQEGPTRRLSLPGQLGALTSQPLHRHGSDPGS
MDR1 drug transporter, sequence (P08183 whole entry): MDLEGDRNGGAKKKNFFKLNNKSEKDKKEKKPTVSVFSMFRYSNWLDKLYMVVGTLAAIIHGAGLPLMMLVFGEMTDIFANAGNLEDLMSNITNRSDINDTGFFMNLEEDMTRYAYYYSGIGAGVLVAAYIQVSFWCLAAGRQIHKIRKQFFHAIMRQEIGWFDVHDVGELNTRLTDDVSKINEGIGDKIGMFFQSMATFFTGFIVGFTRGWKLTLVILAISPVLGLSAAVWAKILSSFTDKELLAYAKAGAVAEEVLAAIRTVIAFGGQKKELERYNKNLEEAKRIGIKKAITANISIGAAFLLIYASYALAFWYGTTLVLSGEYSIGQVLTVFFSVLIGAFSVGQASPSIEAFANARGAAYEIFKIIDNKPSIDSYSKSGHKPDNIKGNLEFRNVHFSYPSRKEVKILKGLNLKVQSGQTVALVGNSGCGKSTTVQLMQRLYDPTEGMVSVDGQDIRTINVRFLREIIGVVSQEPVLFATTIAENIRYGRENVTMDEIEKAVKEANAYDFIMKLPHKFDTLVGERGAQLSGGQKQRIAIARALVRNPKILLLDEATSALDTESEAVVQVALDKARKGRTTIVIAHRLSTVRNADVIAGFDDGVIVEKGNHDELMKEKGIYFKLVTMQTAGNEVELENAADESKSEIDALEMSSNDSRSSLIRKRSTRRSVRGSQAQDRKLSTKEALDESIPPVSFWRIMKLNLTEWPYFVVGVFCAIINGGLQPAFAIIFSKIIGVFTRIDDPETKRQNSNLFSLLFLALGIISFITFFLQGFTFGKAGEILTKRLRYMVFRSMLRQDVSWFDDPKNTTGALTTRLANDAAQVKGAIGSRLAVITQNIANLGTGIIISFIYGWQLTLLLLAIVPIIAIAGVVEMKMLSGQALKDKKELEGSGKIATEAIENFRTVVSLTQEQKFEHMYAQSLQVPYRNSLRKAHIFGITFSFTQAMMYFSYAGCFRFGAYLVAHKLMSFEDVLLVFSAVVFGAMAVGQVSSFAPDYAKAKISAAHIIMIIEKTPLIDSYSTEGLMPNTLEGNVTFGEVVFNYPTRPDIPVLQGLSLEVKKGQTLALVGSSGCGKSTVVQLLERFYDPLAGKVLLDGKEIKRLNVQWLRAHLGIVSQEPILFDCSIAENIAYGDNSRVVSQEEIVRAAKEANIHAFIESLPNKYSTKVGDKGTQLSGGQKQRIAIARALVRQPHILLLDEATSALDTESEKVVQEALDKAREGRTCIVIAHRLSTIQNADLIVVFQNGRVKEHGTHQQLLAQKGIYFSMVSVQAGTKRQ

Consider `FC(F)(F)c1ccc(CNc2ccc(Cc3c[nH]c4ncc(Cl)cc34)cn2)cn1` [Pexidartinib, pexidartinib], for which the “serious hepatic adverse events assessed as probably drug-related” value with TGCT patients is “five”. In series [1] (method and source not stated), this molecule came in with a plasma protein binding greater than 99 % bound. The “loss of potency at high CSF1 ligand concentration” value in the series with M-NFS-60 cells is 3.8 fold.
As for `Cc1nc(-c2cnc(NC(C)C)n(C)c2=O)ccc1Oc1ccnc(-c2cnn(C)c2)c1` [Vimseltinib, vimseltinib], the IC50 (commonly the concentration that gives 50% inhibition) in [2] is greater than 75 µM; in series [4], roughly 0.014 µM; against MDR1 drug transporter, 4.35 µM; in series [6], 0.0093 µM. Moreover, the “time-dependent or metabolism-dependent inhibition of any CYP isoform” value in [3] is “no time-dependent or metabolism-dependent inhibition of any CYP isoform”. Moreover, the Vd (usually the apparent volume that relates the amount in the body to the concentration in plasma or blood) in [5] (setting [14]) was 0.69 L/kg; in series [13] (setting [16]), 1.33 L/kg. Besides, the clearance (commonly a measure of how efficiently the substance is removed, as volume per time) in series [5] (setting [14]) was 0.5 mL/min/kg; in series [13] (setting [16]) it was 2.5 mL/min/kg. Besides, the results for the half-life in series [5] (setting [14]) and in series [13] (setting [16]) were 14.2 h and 6.8 h, respectively. The oral bioavailability is 76 % F in [5] (rats, 10 mg/kg oral versus 1 mg/kg IV) and ~ 30 % F in series [13] (dogs, simple vehicle). Besides, the average plasma concentration entry in [7] (setting [15]) is “approximately 500 ng/mL”. Further, the “average plasma concentration (total drug)” value in [7] (setting [15]) is on record as ~ 1,200 nmol/L. In series [7] (3 patients with TGCT, cycle 2 day 1, 30 mg once a day for 5 days then 30 mg twice weekly), the “plasma CSF1 and IL34 levels” value is “increases in CSF1 and IL34 levels”. Also, the “change in tumor size (RECIST v1.1, MRI)” value in series [7] (patient 2, right hip TGCT, after two cycles) is −25%. The AUC(0-t) (in general, the area under the concentration-time curve up to a stated or last time point) in series [8] was 49300 ng·h/mL. Besides, the EC50 (commonly the concentration needed to bring the measured effect to its halfway point) at hERG channel was greater than 25 µM; in series [10] (Mus musculus, po, read-out: free EC50), 0.012 µg/mL and 28 nM. Further, the “EC20, hERG binding” value on hERG channel (in vitro binding assay) is 19.4 µM. In addition, the “decrease in liver CD68+ macrophages” value with CD68+ macrophages (P < 0.0001) is reported as 68%. For the same molecule, the “decrease in colon CD68+ macrophages” value in the series with CD68+ macrophages (P = 0.17) was 47%. For the same molecule, the “bound to proteins in plasma” value in [1] (human plasma, in vitro ultracentrifugation assay) is “approximately 96.5%”. The “reduction of TAMs in the primary tumor” value in the series on MC38 colorectal cancer (after 3 weeks of dosing, flow cytometry) is given as greater than 6 fold. Also, the “tumor growth inhibition (%TGI)” value in the series on MC38 colorectal cancer (day 32, vimseltinib 10 mg/kg orally every day, anti-PD1 10 mg/kg i.p. twice a week) came out at 52%. Moreover, in series [9], the primary tumor growth entry is reported as “not affected”. Moreover, in [9] (to day 32, n = 20/cohort), the “bone degradation (CT score 0–4)” value is on record as “statistically significant protection from bone degradation”. The “inhibition of cFOS expression” value in series [10] (3 mg/kg, six daily doses, at 24 and 48 hours) is reported as “approximately 50%”; in series [10] (3 mg/kg, six daily doses, for 12 hours), no less than 90%; in [10] (six daily oral doses of 1, 3, and 10 mg/kg) it was “significantly inhibited cFOS expression”. Moreover, the EC80 in series [10] (all animals in the steady-state study) is 1,700 ng/mL. Also, the bound in plasma result in [11] is on record as “approximately 97.2%”. In addition, in [12], the “AUC0–24” value is reported as 28,987 ng*hour/mL.
